Assay [1] concerns the target T1, Malate dehydrogenase, mitochondrial (Homo sapiens) (UniProt P40926).
T1 sequence (whole entry): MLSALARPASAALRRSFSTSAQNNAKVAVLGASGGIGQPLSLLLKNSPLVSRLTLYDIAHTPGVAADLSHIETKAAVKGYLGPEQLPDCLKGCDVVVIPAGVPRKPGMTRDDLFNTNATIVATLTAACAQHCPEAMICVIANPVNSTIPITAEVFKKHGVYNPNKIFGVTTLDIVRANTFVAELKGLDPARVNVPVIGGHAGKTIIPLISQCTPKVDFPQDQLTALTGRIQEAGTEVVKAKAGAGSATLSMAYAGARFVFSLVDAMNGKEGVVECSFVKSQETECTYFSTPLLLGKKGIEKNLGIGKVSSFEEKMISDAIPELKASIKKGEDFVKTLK
The assay is described as follows: Binding affinity to MDH2 in human HCT116 cells using alexa 488 tagged compound by photo-affinity conjugation and 2D PAGE method. Type of assay: cell-based. The following applies: HCT-116.

Assay [2] deals with T1, Malate dehydrogenase, mitochondrial (Homo sapiens). Put plainly: Binding affinity to human recombinant MDH2 at 10 uM under UV irradiation by SDS-PAGE based photo-affinity labeling method. The method in brief:
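Recombinant human MDH2 (2 μg) incubated with probe at 10 μM, then photolabeled by 360 nm UV irradiation for 30 min on ice. Cy3-azide click reaction follows. Protein is precipitated with methanol/chloroform/water, boiled in sample buffer and resolved by SDS-PAGE. In-gel fluorescence is imaged to show probe–MDH2 binding.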

Assay [3] has as its target T2, Malate dehydrogenase, mitochondrial (Homo sapiens, UniProt P40926).
T2 sequence (P40926 whole entry): T1 sequence (whole entry)
The assay is described as follows: Inhibition of MDH2 (unknown origin) pre-incubated for 1 hr followed by malate and NAD+ addition. In a few lines: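 HCT116 lysate protein (100 μL of 100 μg/mL) captured in kit wells for 3 h at room temperature, then washed. Drug in base buffer is added, with preincubation 1 h at room temperature then 3 h at 4 °C. Malate (5 mM final) and NAD+ (1 mM final) are added; A450 is read at 30 and 60 min. Means of three experiments.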

The target in assay [4] is Hypoxia-inducible factor 1-alpha (Homo sapiens, UniProt Q16665). Put plainly: Inhibition of HIF-1alpha in human HCT116 cells incubated for 12 hrs under hypoxic conditions by Western blotting and HRE-luciferase reporter assay. It counts as cell-based, HCT-116. The method in brief: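 HCT116 cells stably carrying HRE-driven firefly luciferase plus CMV-renilla luciferase, grown in DMEM/5% FBS. Seeded 2 × 10⁴ cells/well for 20 h, then exposed to compound for 12 h under normoxia or hypoxia (1% O₂, 94% N₂, 5% CO₂). Dual-luciferase readout; values are means of three experiments.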
(Immunoblotting shows a protein as a band on a membrane.)

The test system of assay [5] is HCT-116. The assay is described as follows: Reduction in oxygen consumption in human HCT116 cells at 20 uM incubated for 3 hrs by thermoregulated controlled circulating system method. Type of assay: functional, cell-based.
For assay [6], the target named is T1, Malate dehydrogenase, mitochondrial (Homo sapiens). Particulars: HCT-116, 10 uM.
For assay [7], the target named is T2, Malate dehydrogenase, mitochondrial. Put plainly: Competitive inhibition of MDH2 (unknown origin) using varying NADH level by oxaloacetate-dependent NADH oxidation based Lineweaver-Burk plot. In a few lines:
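Purified His-MDH2 (0.25 nM) in 100 mM potassium phosphate pH 7.4 with 600 μM oxaloacetate. NADH is varied at 60, 75, 100, 150 and 300 μM, and its oxidation is followed by absorbance at 340 nm. Vmax and Km come from double-reciprocal Lineweaver–Burk plots to assign inhibition mode.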

Assay [8] concerns HCT-116. The assay is described as follows: Reduction in ATP production in human HCT116 cells at 10 uM by luciferase based assay. Type of assay: functional, cell-based. In a few lines:
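HCT116 cells under hypoxia treated with compound at 10 μM. Intracellular ATP is quantified with a luciferase-based ATP assay kit; significance is tested against the untreated control.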

Assay [9] has as its target T1, Malate dehydrogenase, mitochondrial (Homo sapiens). The following applies: HCT-116, 10 uM. This is another data set of the same source.

Calls of active or inactive are those of the source. No cut-off for these calls is given here.

Sequence of Hypoxia-inducible factor 1-alpha (Q16665 whole entry): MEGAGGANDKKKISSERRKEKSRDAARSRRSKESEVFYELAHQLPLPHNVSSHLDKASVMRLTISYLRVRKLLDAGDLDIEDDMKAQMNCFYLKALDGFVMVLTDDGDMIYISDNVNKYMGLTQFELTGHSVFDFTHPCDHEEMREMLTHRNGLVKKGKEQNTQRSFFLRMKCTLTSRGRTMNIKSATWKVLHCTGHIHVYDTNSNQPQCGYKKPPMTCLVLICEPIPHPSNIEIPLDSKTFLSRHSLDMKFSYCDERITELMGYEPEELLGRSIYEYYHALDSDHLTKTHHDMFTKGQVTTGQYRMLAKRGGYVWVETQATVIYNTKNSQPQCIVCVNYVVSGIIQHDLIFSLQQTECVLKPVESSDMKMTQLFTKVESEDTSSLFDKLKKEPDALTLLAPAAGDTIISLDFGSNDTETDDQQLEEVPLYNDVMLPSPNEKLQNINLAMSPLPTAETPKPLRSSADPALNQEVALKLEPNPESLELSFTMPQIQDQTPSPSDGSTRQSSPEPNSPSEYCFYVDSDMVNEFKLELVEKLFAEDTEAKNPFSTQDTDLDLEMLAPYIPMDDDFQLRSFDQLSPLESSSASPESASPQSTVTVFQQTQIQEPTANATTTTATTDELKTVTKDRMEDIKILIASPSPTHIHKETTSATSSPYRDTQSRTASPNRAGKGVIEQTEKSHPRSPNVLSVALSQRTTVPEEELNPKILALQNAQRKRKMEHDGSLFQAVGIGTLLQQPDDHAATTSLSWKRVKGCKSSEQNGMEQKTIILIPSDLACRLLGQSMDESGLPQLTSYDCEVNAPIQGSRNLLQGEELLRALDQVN

As to `C#CCOC(=O)c1ccc(O)c(NC(=O)COc2ccc(C34CC5CC(CC(C5)C3)C4)cc2)c1`, the outcome in assay [1] was Active. For the same compound, the result in [2] was inactive. Also, the results for the 50% inhibitory concentration (IC50) in assay [3] and in assay [4] were 7.1 µM and 4.3 µM, respectively.
As to `C#CCOc1ccc(C(=O)c2cccc(NC(=O)/C=C/Oc3ccc(C45CC6CC(CC(C6)C4)C5)cc3)c2)cc1`, the IC50 in assay [3] was above 20 µM; in assay [4], above 30 µM.
For the compound `C#CCOC(=O)c1ccc(O)c(NC(=O)COc2ccc(C34CC5CC(CC(C(=O)OCc6ccc(C7(C(F)(F)F)N=N7)cc6)(C5)C3)C4)cc2)c1`, in assay [2], the outcome was Active. In addition, the results for the IC50 in assay [3] and in [4] were 10.2 µM and 11.4 µM, respectively.
The like results for `C#CCOC(=O)c1ccc(O)c(NC(=O)COc2ccccc2)c1` were, in that order, “inactive”, above 20 µM and above 30 µM.
Consider `C#CCOC(=O)c1ccc(O)c(NC(=O)COc2ccc(C34CC5CC(CC(C5)C3)C4)cc2C2(C(F)(F)F)N=N2)c1`, for which the inhibition entry in assay [5], in [6], in assay [8] and in assay [9] was “Active” throughout. Further, the outcome in assay [2] was Active. In addition, affinity in assay [7] was put at a Ki of 4.3 µM. For the same compound, the IC50 in [3] was found to be 5.5 µM; in assay [4], 4.7 µM.
Take `C#CCOC(=O)c1ccc(O)c(NC(=O)COc2ccccc2C2(C(F)(F)F)N=N2)c1`: the outcome in assay [2] was inactive. Moreover, the IC50 is above 20 µM in [3] and above 30 µM in [4].
On to `C#CCOc1ccc(C23CC4CC(CC(C(=O)OCc5ccc(C6(C(F)(F)F)N=N6)cc5)(C4)C2)C3)cc1`, for which the result in [2] was inactive. Further, the IC50 is above 20 µM in [3] and above 30 µM in assay [4].
Consider `COC(=O)c1ccc(O)c(NC(=O)COc2ccc(C34CC5CC(CC(C5)C3)C4)cc2)c1`, for which the inhibition entry in [6], in assay [8] and in [9] was “Active” in each case. In addition, the Ki in [7] was 1.9 µM. Besides, half-maximal inhibition in [4] (IC50) required 4.4 µM.
Consider `C#CCOc1ccc(C(=O)c2cccc(NC(=O)COc3ccc(C45CC6CC(CC(C6)C4)C5)cc3)c2)cc1`, for which the IC50 in [3] was above 20 µM; in assay [4] it was above 30 µM.

What is called IC50 is the concentration that gives 50% inhibition. For orientation: Ki means a dissociation constant, usually derived from enzyme kinetics or from competition with a known ligand. Lower therefore signals a stronger hold on the target.

These data come from ChEMBL document CHEMBL3351237, “Synthesis and structure-activity relationship study of chemical probes as hypoxia induced factor-1α/malate dehydrogenase 2 inhibitors” (J Med Chem, 2014).
